Experimental data from ChEMBL document CHEMBL4257549, “Design, synthesis and biological evaluation of benzimidazole-rhodanine conjugates as potent topoisomerase II inhibitors” (Medchemcomm, 2018).
Activity calls are given as the source filed them. The calls are words filed in the database; no cut-off is given here.

What follows are compounds tested on HL-60 (assay: Cytotoxicity against human HL60 cells after 48 hrs by MTT assay). Conditions: HL-60, 48 h.
Assay type: functional, cell-based
Summary of the method: (§1)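 Cells seeded at 5000 per well, left overnight, then exposed to compound at 0–50 μM for 48 h. MTT (20 μL of 2.5 mg mL−1) added for a further 4 h at 37 °C, formazan dissolved in DMSO, absorbance read at 570 nm. Quadruplicate wells, N > 2 determinations, mean IC50 taken as the concentration reducing cell number to 50%.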

Row | Structure (SMILES) | IC50 [µM]
1 | Cc1ccc(Cn2c(/C=C3\SC(=S)N(CC(=O)O)C3=O)nc3ccccc32)cc1 | 0.54
2 | Cc1ccc(Cn2c(/C=C3\SC(=S)N(CC(=O)O)C3=O)nc3cc(F)ccc32)cc1 | 1.17
3 | Cc1ccc(Cn2c(/C=C3\SC(=S)N(CC(=O)O)C3=O)nc3ccc(F)cc32)cc1 | 1.69
4 | O=C(O)CN1C(=O)/C(=C/c2nc3cc(Cl)ccc3n2Cc2ccccc2F)SC1=S | 0.87

What follows are compounds tested on HeLa (assay: Cytotoxicity against human HeLa cells after 48 hrs by MTT assay). Conditions: not given.
Assay type: functional, cell-based
Summary of the method: as §1

Row | Structure (SMILES) | IC50 [µM]
5 | Cc1ccc(Cn2c(/C=C3\SC(=S)N(CC(=O)O)C3=O)nc3ccccc32)cc1 | 1.28
6 | Cc1ccc(Cn2c(/C=C3\SC(=S)N(CC(=O)O)C3=O)nc3cc(F)ccc32)cc1 | 2.38
7 | Cc1ccc(Cn2c(/C=C3\SC(=S)N(CC(=O)O)C3=O)nc3ccc(F)cc32)cc1 | 3.92
8 | O=C(O)CN1C(=O)/C(=C/c2nc3cc(Cl)ccc3n2Cc2ccccc2F)SC1=S | 9.52

Each compound was assayed on MDA-MB-231 (assay: Cytotoxicity against human MDA-MB-231 cells after 48 hrs by MTT assay). Conditions: MDA-MB-231, 48 h.
Assay type: functional, cell-based
Summary of the method: as §1

Row | Structure (SMILES) | IC50 [µM]
9 | Cc1ccc(Cn2c(/C=C3\SC(=S)N(CC(=O)O)C3=O)nc3ccccc32)cc1 | 1.04
10 | Cc1ccc(Cn2c(/C=C3\SC(=S)N(CC(=O)O)C3=O)nc3cc(F)ccc32)cc1 | 6.55
11 | Cc1ccc(Cn2c(/C=C3\SC(=S)N(CC(=O)O)C3=O)nc3ccc(F)cc32)cc1 | 3.86
12 | O=C(O)CN1C(=O)/C(=C/c2nc3cc(Cl)ccc3n2Cc2ccccc2F)SC1=S | 1.67

Organism: Homo sapiens
Assay: Poison activity at human topoisomerase 2 assessed as […] at 50 uM after 6 mins by agarose gel electrophoresis
Conditions: not given

Row | Structure (SMILES) | Activity
13 | Cc1ccc(Cn2c(/C=C3\SC(=S)N(CC(=O)O)C3=O)nc3ccccc32)cc1 | inactive

What follows are compounds tested on A549 (assay: Cytotoxicity against human A549 cells after 48 hrs by MTT assay). Conditions: A549, 48 h.
Assay type: functional, cell-based
Summary of the method: as §1

Row | Structure (SMILES) | IC50 [µM]
14 | Cc1ccc(Cn2c(/C=C3\SC(=S)N(CC(=O)O)C3=O)nc3ccccc32)cc1 | 3.22
15 | Cc1ccc(Cn2c(/C=C3\SC(=S)N(CC(=O)O)C3=O)nc3cc(F)ccc32)cc1 | 13.8
16 | Cc1ccc(Cn2c(/C=C3\SC(=S)N(CC(=O)O)C3=O)nc3ccc(F)cc32)cc1 | 9.64
17 | O=C(O)CN1C(=O)/C(=C/c2nc3cc(Cl)ccc3n2Cc2ccccc2F)SC1=S | 5.64

What follows are compounds tested on PC-3 (assay: Cytotoxicity against human PC3 cells after 48 hrs by MTT assay). Conditions: PC-3, 48 h.
Assay type: functional, cell-based
Summary of the method: as §1

Row | Structure (SMILES) | IC50 [µM]
18 | Cc1ccc(Cn2c(/C=C3\SC(=S)N(CC(=O)O)C3=O)nc3ccccc32)cc1 | 2.64
19 | Cc1ccc(Cn2c(/C=C3\SC(=S)N(CC(=O)O)C3=O)nc3cc(F)ccc32)cc1 | 10.2
20 | Cc1ccc(Cn2c(/C=C3\SC(=S)N(CC(=O)O)C3=O)nc3ccc(F)cc32)cc1 | 5.82
21 | O=C(O)CN1C(=O)/C(=C/c2nc3cc(Cl)ccc3n2Cc2ccccc2F)SC1=S | 3.48

Each compound was assayed against T1, DNA topoisomerase 1 (Homo sapiens) (UniProt P11387) (assay: Inhibition of topoisomerase 1 (unknown origin)-mediated pBR322 DNA relaxation at 50 uM after 30 mins by agarose gel electrophoresis). Conditions: not given.
T1 sequence (whole entry): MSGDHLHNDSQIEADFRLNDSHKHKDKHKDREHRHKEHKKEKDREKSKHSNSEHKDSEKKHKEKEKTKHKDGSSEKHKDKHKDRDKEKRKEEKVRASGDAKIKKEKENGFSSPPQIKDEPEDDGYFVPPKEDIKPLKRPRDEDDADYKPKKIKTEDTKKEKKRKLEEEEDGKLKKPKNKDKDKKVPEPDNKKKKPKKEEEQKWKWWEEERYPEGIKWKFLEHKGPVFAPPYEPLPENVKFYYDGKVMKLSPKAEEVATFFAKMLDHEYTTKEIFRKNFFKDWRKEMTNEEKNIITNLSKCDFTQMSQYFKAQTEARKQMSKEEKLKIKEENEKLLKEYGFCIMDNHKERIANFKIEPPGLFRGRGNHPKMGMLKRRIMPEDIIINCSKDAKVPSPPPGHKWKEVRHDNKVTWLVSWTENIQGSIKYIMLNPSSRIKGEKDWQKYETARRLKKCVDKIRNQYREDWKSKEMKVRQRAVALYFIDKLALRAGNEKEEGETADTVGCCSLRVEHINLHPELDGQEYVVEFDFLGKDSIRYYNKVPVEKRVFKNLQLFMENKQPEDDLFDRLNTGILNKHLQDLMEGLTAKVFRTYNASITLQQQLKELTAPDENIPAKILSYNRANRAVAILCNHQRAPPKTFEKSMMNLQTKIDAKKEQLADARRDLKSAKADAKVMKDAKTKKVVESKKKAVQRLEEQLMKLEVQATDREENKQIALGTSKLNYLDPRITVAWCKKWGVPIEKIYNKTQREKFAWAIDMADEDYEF
Summary of the method: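 Topo I relaxation of pBR322 with compound at 30 min, 37 °C, camptothecin positive control. Stopped with SDS/bromophenol blue/glycerol dye, run on 1% agarose in TAE for 1.5 h, Ged Red stained, UV visualized.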

Row | inhibition | Structure (SMILES)
22 | inactive | Cc1ccc(Cn2c(/C=C3\SC(=S)N(CC(=O)O)C3=O)nc3ccccc32)cc1
23 | inactive | Cc1ccc(Cn2c(/C=C3\SC(=S)N(CC(=O)O)C3=O)nc3cc(F)ccc32)cc1
24 | inactive | Cc1ccc(Cn2c(/C=C3\SC(=S)N(CC(=O)O)C3=O)nc3ccc(F)cc32)cc1
25 | inactive | O=C(O)CN1C(=O)/C(=C/c2nc3cc(Cl)ccc3n2Cc2ccccc2F)SC1=S

Organism: Homo sapiens
Assay: Inhibition of human topoisomerase 2-mediated pBR322 DNA relaxation at 20 uM after 30 mins by agarose gel electrophoresis
Conditions: not given

Row | inhibition | Structure (SMILES)
26 | Active | Cc1ccc(Cn2c(/C=C3\SC(=S)N(CC(=O)O)C3=O)nc3ccccc32)cc1
27 | Active | Cc1ccc(Cn2c(/C=C3\SC(=S)N(CC(=O)O)C3=O)nc3cc(F)ccc32)cc1
28 | Active | Cc1ccc(Cn2c(/C=C3\SC(=S)N(CC(=O)O)C3=O)nc3ccc(F)cc32)cc1
29 | Active | O=C(O)CN1C(=O)/C(=C/c2nc3cc(Cl)ccc3n2Cc2ccccc2F)SC1=S

Organism: Homo sapiens
Assay: Inhibition of human topoisomerase 2-mediated pBR322 DNA relaxation at 50 uM after 30 mins by agarose gel electrophoresis
Conditions: not given
Summary of the method: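 Relaxation of 200 ng supercoiled pBR322 by 1 U Topo II (TopoGEN) in 20 μL buffer: 50 mM Tris-HCl pH 8.0, 150 mM NaCl, 10 mM MgCl2, 2 mM ATP, 0.5 mM DTT, 30 μg/mL BSA. Incubated 30 min at 37 °C, stopped with sarcosyl/glycerol dye. Products run on 1% agarose in TAE (1.5 h, 75 V), Ged Red stained, UV imaged; etoposide positive control.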

Row | inhibition | Structure (SMILES)
30 | Active | Cc1ccc(Cn2c(/C=C3\SC(=S)N(CC(=O)O)C3=O)nc3cc(F)ccc32)cc1
31 | Active | Cc1ccc(Cn2c(/C=C3\SC(=S)N(CC(=O)O)C3=O)nc3ccc(F)cc32)cc1
32 | Active | O=C(O)CN1C(=O)/C(=C/c2nc3cc(Cl)ccc3n2Cc2ccccc2F)SC1=S

Organism: Homo sapiens
Assay: Inhibition of human topoisomerase 2-mediated pBR322 DNA relaxation at 10 uM after 30 mins by agarose gel electrophoresis
Conditions: not given

Row | inhibition | Structure (SMILES)
33 | Active | Cc1ccc(Cn2c(/C=C3\SC(=S)N(CC(=O)O)C3=O)nc3ccccc32)cc1
34 | Active | Cc1ccc(Cn2c(/C=C3\SC(=S)N(CC(=O)O)C3=O)nc3cc(F)ccc32)cc1
35 | Active | Cc1ccc(Cn2c(/C=C3\SC(=S)N(CC(=O)O)C3=O)nc3ccc(F)cc32)cc1
36 | Active | O=C(O)CN1C(=O)/C(=C/c2nc3cc(Cl)ccc3n2Cc2ccccc2F)SC1=S

Organism: Homo sapiens
Assay: Inhibition of catalytic activity of human topoisomerase 2 assessed as decrease in levels of linear pBR322 DNA trapped by etoposide at 50 uM after 6 mins by agarose gel electrophoresis
Conditions: not given

Row | inhibition | Structure (SMILES)
37 | Active | Cc1ccc(Cn2c(/C=C3\SC(=S)N(CC(=O)O)C3=O)nc3ccccc32)cc1

These compounds were tested on Raji (assay: Cytotoxicity against human Raji cells after 48 hrs by MTT assay). Conditions: not given.
Assay type: functional, cell-based
Summary of the method: as §1

Row | Structure (SMILES) | IC50 [µM]
38 | Cc1ccc(Cn2c(/C=C3\SC(=S)N(CC(=O)O)C3=O)nc3ccccc32)cc1 | 0.96
39 | Cc1ccc(Cn2c(/C=C3\SC(=S)N(CC(=O)O)C3=O)nc3cc(F)ccc32)cc1 | 3.28
40 | Cc1ccc(Cn2c(/C=C3\SC(=S)N(CC(=O)O)C3=O)nc3ccc(F)cc32)cc1 | 2.44
41 | O=C(O)CN1C(=O)/C(=C/c2nc3cc(Cl)ccc3n2Cc2ccccc2F)SC1=S | 2.78

Each compound was assayed on DNA (assay: Induction of Escherichia coli pBR322 DNA intercalation assessed as transformation of topoisomerase1-relaxed pBR322 DNA in to supercoiled DNA at 50 uM preincubated for 10 mins followed by topoisomerase-1 addition and measured after 30 mins by agarose gel electrophoresis method). Conditions: not given.
Assay type: nucleic-acid assay
Summary of the method: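 Unwinding: pBR322 first relaxed by Topo I in buffer (50 mM Tris-HCl pH 7.5, 50 mM KCl, 10 mM MgCl2, 0.5 mM DTT, 0.1 mM EDTA, 30 μg/mL BSA). 0.1 μg relaxed DNA preincubated with compound 10 min at room temperature, then Topo I (1 U) added, 30 min at 37 °C. Phenol-chloroform stop, SDS/EDTA added, agarose electrophoresis in TAE, UV imaging.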

Row | Activity | Structure (SMILES)
42 | inactive | Cc1ccc(Cn2c(/C=C3\SC(=S)N(CC(=O)O)C3=O)nc3ccccc32)cc1
